The target of test [1] is T1, Vitamin D3 receptor (Rattus norvegicus, UniProt P13053).
T1 sequence (P13053 whole entry): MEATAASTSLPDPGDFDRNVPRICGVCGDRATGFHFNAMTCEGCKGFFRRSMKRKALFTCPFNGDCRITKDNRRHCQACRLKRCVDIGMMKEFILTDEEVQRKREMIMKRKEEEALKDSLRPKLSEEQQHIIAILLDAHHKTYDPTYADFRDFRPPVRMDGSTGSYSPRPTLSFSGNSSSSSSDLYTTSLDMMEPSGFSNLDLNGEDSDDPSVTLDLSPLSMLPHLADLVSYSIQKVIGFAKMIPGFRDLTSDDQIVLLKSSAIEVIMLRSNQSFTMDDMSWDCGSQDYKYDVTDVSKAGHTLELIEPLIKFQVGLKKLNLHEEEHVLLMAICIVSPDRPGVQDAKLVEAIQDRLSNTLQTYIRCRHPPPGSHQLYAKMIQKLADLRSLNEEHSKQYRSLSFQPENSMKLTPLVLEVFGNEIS
Kind of test: Displacement of [3H]1,25-(OH)2D3 from rat recombinant His-tagged VDR ligand-binding domain expressed in Escherichia coli BL21. Summed up:
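Crude lysate of E. coli–expressed His-tagged rat VDR-LBD (aa 115–423), diluted 1000-fold in 50 mM Tris, 100 mM KCl, 5 mM DTT, 0.5% Chaps, pH 7.5, BSA 100 µg/mL. Ligand preincubated 1 h RT, then [3H]-1,25-(OH)2D3 (~5000 dpm) 18 h at 4 °C. Dextran-charcoal separation, scintillation counting; at least twice in duplicate; EC50 for 50% displacement.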
For orientation: Displacement assays read how much labelled ligand stays bound in the presence of the test substance.

For test [2], the target named is T2, Vitamin D3 receptor (Homo sapiens, UniProt P11473).
T2 sequence (P11473 whole entry): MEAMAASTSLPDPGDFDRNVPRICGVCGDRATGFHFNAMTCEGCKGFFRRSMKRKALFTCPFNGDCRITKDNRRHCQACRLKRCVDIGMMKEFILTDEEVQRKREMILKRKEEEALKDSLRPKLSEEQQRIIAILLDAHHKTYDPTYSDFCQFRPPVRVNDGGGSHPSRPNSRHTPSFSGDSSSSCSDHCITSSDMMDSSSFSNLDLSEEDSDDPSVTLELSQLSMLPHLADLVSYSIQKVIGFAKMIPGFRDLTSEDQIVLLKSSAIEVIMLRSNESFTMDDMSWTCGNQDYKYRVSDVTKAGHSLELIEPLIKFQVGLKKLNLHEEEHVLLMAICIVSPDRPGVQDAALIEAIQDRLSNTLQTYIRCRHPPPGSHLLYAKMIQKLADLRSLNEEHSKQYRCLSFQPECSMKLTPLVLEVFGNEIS
Put plainly: Agonist activity at human VDR in COS7 cells assessed as induction of transcriptional transactivation after 24 hrs by mouse osteopontin luciferase reporter gene assay. The format is functional, cell-based, COS-7. Background: A reporter such as luciferase makes a cellular process visible.

The target in test [3] is T2, Vitamin D3 receptor. Kind of test: Antagonist activity at human VDR in COS7 cells assessed as induction of transcriptional transactivation after 24 hrs by mouse osteopontin luciferase reporter gene assay. In kind it is functional, cell-based, COS-7. The gist of the method: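 Cos7 cells grown in DMEM + 5% FBS, seeded 2 × 10⁴/well; after 24 h lipofected with hVDR expression plasmid, SPPx3-TK-Luc reporter and pRL-CMV control. After 4 h switched to 5% charcoal-treated FCS; next day ligand given with 10 nM 1,25-(OH)2D3 for 24 h. Dual luciferase normalized to internal control; IC50 from dose–response curves.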

In test [4] the target is T2, Vitamin D3 receptor. Put plainly: Agonist activity at human VDR in HEK293 cells assessed as induction of transcriptional transactivation after 24 hrs by mouse osteopontin luciferase reporter gene assay. The format is functional, cell-based.
Test [5] addresses T2, Vitamin D3 receptor. Kind of test: Antagonist activity at human VDR in HEK293 cells assessed as induction of transcriptional transactivation after 24 hrs by mouse osteopontin luciferase reporter gene assay. In kind it is functional, cell-based. Summed up: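 HEK293 cells in DMEM + 5% FBS with penicillin/streptomycin, 37 °C, 5% CO2; calcium phosphate cotransfection of hVDR expression plasmid and SPPx3-TK-Luc reporter. Compounds added 8 h later with 10 nM 1,25-(OH)2D3; harvest after 16–24 h. Luciferase normalized to β-galactosidase; triplicate; IC50 from dose–response curves.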

On to `C=C1C[C@@H](C[C@H](C)[C@H]2CC[C@H]3/C(=C/C=C4C[C@@H](O)C(=C)[C@H](O)C4)CCC[C@]23C)OC1=O`, for which the results for the half-maximal effective concentration (EC50) on Vitamin D3 receptor [1], at Vitamin D3 receptor [2] and on Vitamin D3 receptor [4] were 5 nM, 6 nM and 20 nM, respectively. Also, on Vitamin D3 receptor [3], the IC50 was 300 nM.

Turning to `C=C1C[C@H](C[C@H](C)[C@H]2CC[C@H]3/C(=C/C=C4C[C@@H](O)C(=C)[C@H](O)C4)CCC[C@]23C)OC1=O`, the figures for the half-maximal effective concentration (EC50) on Vitamin D3 receptor [1], at Vitamin D3 receptor [2] and at Vitamin D3 receptor [4] were 5 nM, 10 nM and 15 nM, respectively. The IC50 on Vitamin D3 receptor [3] was found to be 100 nM.

For the compound `C=C1C[C@H](C[C@@H](C)[C@H]2CC[C@H]3/C(=C/C=C4C[C@@H](O)C(=C)[C@H](O)C4)CCC[C@]23C)OC1=O`, the EC50 was found to be 0.7 nM at Vitamin D3 receptor [1], 25 nM on Vitamin D3 receptor [2] and 1 nM on Vitamin D3 receptor [4].

As for `C=C1C[C@@H](C[C@@H](C)[C@H]2CC[C@H]3/C(=C/C=C4C[C@@H](O)C(=C)[C@H](O)C4)CCC[C@]23C)OC1=O`, the values for the IC50 at Vitamin D3 receptor [5] and on Vitamin D3 receptor [3] were 300 nM and 1000 nM, respectively. In addition, the results for the concentration for a half-maximal effect (EC50) on Vitamin D3 receptor [1], at Vitamin D3 receptor [2] and at Vitamin D3 receptor [4] were 20 nM, 150 nM and 200 nM, respectively.

As usually defined, the EC50 is the midpoint of the concentration-response curve. As a reminder, the IC50 is the midpoint of a concentration-inhibition curve.

Values taken from ChEMBL document CHEMBL1144046, “2-Methylene 19-nor-25-dehydro-1alpha-hydroxyvitamin D3 26,23-lactones: synthesis, biological activities and molecular basis of passive antagonism” (Bioorg Med Chem, 2008).
